Source: ChEMBL document CHEMBL1221280, “Discovery of achiral inhibitors of the hepatitis C virus NS3 protease based on 2(1H)-pyrazinones” (Bioorg Med Chem, 2010)

Assays:
[1] = Inhibition of HCV NS3 protease by FRET assay; set-up: species or system Hepacivirus hominis
Summary of the method: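 Full-length HCV NS3 (protease–helicase/NTPase) protein, protease activity read by FRET. Enzyme at 1 nM incubated 10 min at 30 °C in 50 mM HEPES pH 7.5, 10 mM DTT, 40% glycerol before measurement. Inhibitor Ki given with standard deviation. Wild type and the A156T and D168V variants were tested.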

[2] = biological target: NS3 protease (Hepatitis C virus subtype 1b, UniProt Q0ZMF1, A156T); test: Inhibition of HCV NS3 protease A156T mutant by FRET assay; set-up: species or system Hepacivirus hominis
Summary of the method: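 Protease activity of full-length HCV NS3 (protease–helicase/NTPase) was measured by FRET. 1 nM enzyme was incubated 10 min at 30 °C in 50 mM HEPES pH 7.5, 10 mM DTT, 40% glycerol before read-out.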

Ki [1] [µM]	SMILES	Ki [2] [µM]
11	C=C[C@@H]1C[C@]1(NC(=O)C(c1ccccc1)n1c(C)c(Cl)nc(NC(=O)OC(C)(C)C)c1=O)C(=O)O (stereo in doubt; 29a)	
13	C=C[C@@H]1C[C@]1(NC(=O)C(c1ccccc1)n1c(C)c(Cl)nc(NC(=O)OC(C)(C)C)c1=O)C(=O)O (stereo in doubt; 29b)	
7.2	C=C[C@@H]1C[C@]1(NC(=O)C(c1ccc(OC)cc1)n1c(C)c(Cl)nc(NC(=O)OC(C)(C)C)c1=O)C(=O)NS(=O)(=O)C1CC1 (some centres undefined)	
6.8	C=C[C@@H]1C[C@]1(NC(=O)C(c1ccccc1)n1c(C)c(Cl)nc(NCCC(C)(C)C)c1=O)C(=O)NS(=O)(=O)C1CC1 (some centres undefined)	
18	Cc1c(Cl)nc(NCC(N)=O)c(=O)n1CC(=O)Nc1ccccc1C(=O)NS(=O)(=O)c1ccc(C(F)(F)F)cc1	
5.4	C=C[C@@H]1C[C@]1(NC(=O)[C@@H](NC(=O)[C@@H](NC(=O)OC(C)(C)C)C(C)(C)C)c1ccc(OC)cc1)C(=O)NS(=O)(=O)C1CC1	
12	C=C[C@@H]1C[C@]1(NC(=O)C(c1ccccc1)n1c(C)c(Cl)nc(NCC(N)=O)c1=O)C(=O)NS(=O)(=O)C1CC1 (some centres undefined)	
34	C=C[C@@H]1C[C@]1(NC(=O)[C@H](NC(=O)[C@@H](NC(=O)OC(C)(C)C)C(C)(C)C)c1ccc(OC)cc1)C(=O)NS(=O)(=O)C1CC1	
28	C=C[C@@H]1C[C@]1(NC(=O)C(c1ccccc1)n1c(C)c(Cl)nc(NCC(=O)N(C)C)c1=O)C(=O)NS(=O)(=O)C1CC1 (some centres undefined)	
8.3	C=C[C@@H]1C[C@]1(NC(=O)C(c1ccccc1)n1c(C)c(Cl)nc(NCCc2ccccc2)c1=O)C(=O)NS(=O)(=O)C1CC1 (some centres undefined)	
10	C=C[C@@H]1C[C@]1(NC(=O)C(c1ccccc1)n1c(C)c(Cl)nc(NCC(=O)N2CCOCC2)c1=O)C(=O)NS(=O)(=O)C1CC1 (some centres undefined)	
11	C=C[C@@H]1C[C@]1(NC(=O)C(c1ccccc1)n1c(C)c(Cl)nc(N)c1=O)C(=O)NS(=O)(=O)C1CC1 (some centres undefined)	
11	C=C[C@@H]1C[C@]1(NC(=O)C(c1ccccc1)n1c(C)c(Cl)nc(NCCN2CCOCC2)c1=O)C(=O)NS(=O)(=O)C1CC1 (some centres undefined)	
9.6	Cc1c(Cl)nc(NC(=O)OC(C)(C)C)c(=O)n1C(C(=O)N[C@@H](CC1CC1)C(=O)NS(=O)(=O)C1CC1)c1ccccc1 (some centres undefined)	

SMILES	Ki [1] [µM]	Ki [2] [µM]
O=C(O)CNc1nc(Cl)c(Cc2ccccc2)n(CC(=O)Nc2ccccc2C(=O)NS(=O)(=O)c2ccc(C(F)(F)F)cc2)c1=O	1.5	2.5
O=C(O)CNc1nc(Cl)cn(C(C(=O)Nc2ccccc2C(=O)NS(=O)(=O)c2ccc(C(F)(F)F)cc2)c2ccccc2)c1=O (centres undefined)	2.3	1.8
O=C(O)CNc1nc(Cl)c(-c2ccccc2)n(CC(=O)Nc2ccccc2C(=O)NS(=O)(=O)c2ccc(C(F)(F)F)cc2)c1=O	3	5.6
Cc1c(Cl)nc(NC(=O)OC(C)(C)C)c(=O)n1C(C(=O)Nc1ccccc1C(=O)NS(=O)(=O)c1ccc(C(F)(F)F)cc1)c1ccccc1 (centres undefined)	3.8	1.5
C=C[C@@H]1C[C@]1(NC(=O)C(c1ccccc1)n1c(C)c(Cl)nc(NC(=O)OC(C)(C)C)c1=O)C(=O)NS(=O)(=O)C1CC1 (some centres undefined)	4.3	5.9
